From ChEMBL document CHEMBL1139212, “Indole alkaloids from three species of the Ervatamia genus: E. officinalis, E. divaricata, and E. divaricata Gouyahua” (J Nat Prod, 2007)

How the values were obtained:
P388 = test: Cytotoxicity against murine P388 cells by MTT method; assay type: functional, cell-based; settings: Mus musculus
Summary of the method: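 In vitro growth inhibition of P-388 murine leukemia cells, read by MTT reduction; pseudolaric acid B served as positive control.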

A549 = test: Cytotoxicity against human A549 cells by SRB method; assay type: functional, cell-based
Summary of the method: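 In vitro growth inhibition of A-549 human lung carcinoma cells, read by sulforhodamine B staining; pseudolaric acid B served as positive control.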

| SMILES | IC50 (P388) [nM] | IC50 (A549) [nM] |
| --- | --- | --- |
| CC[C@H]1C[C@@H]2C[C@H]3c4[nH]c5cc([C@@H]6C[C@H]7C(C(=O)OC)[C@@H](Cc8c6[nH]c6ccccc86)N(C)C[C@H]7CC)c(OC)cc5c4CCN(C2)[C@@H]13 (stereo partly specified) | 840 | 1100 |
| C/C=C1/CN(C)[C@@H]2Cc3c([nH]c4ccccc34)[C@H](c3cc4[nH]c5c(c4cc3OC)CCN3C[C@@H]4C[C@H](CC)[C@H]3[C@H]5C4)C[C@H]1C2C(=O)OC (stereo partly specified) | 110 | 520 |
| CC[C@H]1C[C@@H]2C[C@H]3c4[nH]c5cc([C@@H]6C[C@H]7C(C(=O)OC)[C@@H](Cc8c6[nH]c6ccccc86)N(C)C[C@H]7CC)ccc5c4CCN(C2)[C@@H]13 (stereo partly specified) | 430 | 260 |
| CC[C@@]12C=CCN3CC[C@]4(C(=C(C(=O)OC)C1)Nc1cc5c(cc14)[C@H]1[C@@H](O5)[C@H](O)[C@]4(CC)CC(C(=O)OC)=C5Nc6c(cc(O)c(OC)c6OC)[C@@]56CCN1[C@H]46)[C@H]32 [CONOPHYLLIDINE] | 25 | 44 |
| CC[C@H]1C[C@H]2CN3CCc4c([nH]c5cc([C@@H]6C[C@H]7C(C(=O)OC)[C@@H](Cc8c6[nH]c6ccccc86)N(C)C[C@H]7CC)c(OC)cc45)[C@](C(=O)OC)(C2)[C@H]13 (stereo partly specified) [ERVADIVARICATINE B] | 360 | 430 |
| COC(=O)C1=CC[C@@]23CC[C@@H]([C@@](C)(/C=C/C=C(\C)C(=O)O)OC2=O)[C@@]3(OC(C)=O)CC1 [PSEUDOLARIC ACID B] | 3700 |  |
